Results: ChEMBL document CHEMBL1122781, “[(Aminomethyl)aryloxy]acetic acid esters. A new class of high-ceiling diuretics. 1. Effects of nitrogen and aromatic nuclear substitution” (J Med Chem, 1984)

How the values were obtained:
Rattus norvegicus [1] = test: Percent change of arterial blood pressure in spontaneously hypertensive rats at the dose of 3 mg/kg (p.o.) after […] (control BP(mm Hg)=221); assay type: functional; settings: route oral
Canis familiaris [2] = test: Diuretic activity was evaluated by measuring amount of K+ during 0-6 hr in urine of normotensive saline loaded dogs at 0.03mg/kg, po; assay type: ADME, organism-based, Canis lupus familiaris; settings: dog, in vivo
How it was run: (§1)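 Conscious female dogs, each given one oral dose per experiment. Urine and heparinized venous plasma were taken at each collection time. Urine was centrifuged and chilled, and plasma was separated within 30 min. Both were assayed for Na+, K+, Cl−, urate and glucose. Results are mean excretion in mequiv kg−1 (6 h)−1, with at least two dogs per dose.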

Rattus norvegicus [3] = test: Diuretic activity was evaluated by measuring amount of K+ during 0-6 hr in urine of normotensive saline loaded rats at 0.1 mg/kg, po; assay type: ADME, organism-based; design: dose 0.1 mg/kg, route oral; settings: in vivo
How it was run: (§2)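 Male Sprague–Dawley rats (275–375 g), fed and watered ad libitum before testing but not during it, eight per group. Compound in 0.2% methylcellulose/water given orally at 2 mL/kg, immediately followed by a 0.9% saline load equal to 5% of body weight. Rats were kept in individual metabolism cages. Urine was sampled at 2, 6 and 24 h for volume, Na+, K+, Cl−, uric acid and osmolality.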

Rattus norvegicus [4] = test: Diuretic activity was evaluated by measuring amount of Cl- during 0-6 hr in urine of normotensive saline loaded rats at 0.3mg/kg, po; assay type: ADME, organism-based; settings: in vivo; how it was run: as §2
Canis familiaris [5] = test: Diuretic activity was evaluated by measuring amount of Na+ during 0-6 h in urine of normotensive saline loaded dogs at 1.0 mg/kg, po; assay type: ADME, organism-based, Canis lupus familiaris; design: dose 1 mg/kg, route oral; settings: dog, in vivo
How it was run: (§3)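 Conscious dogs, each given a single oral dose per experiment, with at least two dogs per dose. Urine volume is measured; aliquots are centrifuged and chilled. Heparinized venous blood (4 mL) is drawn at each urine collection. Urine and plasma are analyzed for Na+, K+, Cl−, urate and glucose. Result is mean Na+ excretion in mequiv kg−1 (6 h)−1.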

Canis familiaris [6] = test: Diuretic activity was evaluated by measuring amount of K+ during 0-6 hr in urine of normotensive saline loaded dogs at 0.3mg/kg, po; assay type: ADME, organism-based, Canis lupus familiaris; settings: dog, in vivo; how it was run: as §1
Canis familiaris [7] = test: Diuretic activity was evaluated by measuring amount of K+ during 0-6 hr in urine of normotensive saline loaded dogs at 3.0mg/kg, po; assay type: ADME, organism-based, Canis lupus familiaris; settings: dog, in vivo, 3 mg/kg; how it was run: as §1
Rattus norvegicus [8] = test: Diuretic activity was evaluated by measuring amount of Na+ during 0-6 h in urine of normotensive saline loaded rats at 3.0 mg/kg, po; assay type: ADME, organism-based; design: dose 3 mg/kg, route oral; settings: in vivo
How it was run: (§4)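 Male normotensive Sprague–Dawley rats (275–375 g), eight per group. Test compound or vehicle (0.2% methylcellulose in water, 2 mL/kg) is given by mouth, followed at once by a 0.9% saline load equal to 5% of body weight. Rats are housed in metabolism cages without food or water. Urine is collected at 2, 6 and 24 h and assayed for Na+, K+, Cl−, uric acid and osmolality.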

[9] = Diuretic activity was evaluated by measuring amount of K+ during 0-6 hr in urine of […] monkey at 1 mg/kg, po; assay type: ADME, organism-based; design: dose 1 mg/kg, route oral; settings: simiiformes, in vivo
How it was run: (§5)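 Male and female cynomolgus monkeys, fasted 16–18 h with water until dosing, six per dose. Compound or vehicle was given by pediatric nasogastric tube, followed at once by a 50 mL/kg water load. Monkeys were kept in metabolism cages without food or water for 6 h. Urine was collected at 0–1, 1–2, 2–4 and 4–6 h, and volume, electrolytes, uric acid and glucose were measured.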

Rattus norvegicus [10] = test: Diuretic activity was evaluated by measuring amount of Cl- during 0-6 hr in urine of normotensive saline loaded rats at 1.0mg/kg, po; assay type: ADME, organism-based; settings: in vivo, 1 mg/kg; how it was run: as §2
[11] = Diuretic activity was evaluated by measuring amount of K+ during 0-6 h in urine of […] at 10 mg/kg, po; assay type: ADME, organism-based; design: dose 10 mg/kg, route oral; settings: simiiformes, in vivo; how it was run: as §5
Canis familiaris [12] = test: Diuretic activity was evaluated by measuring amount of Na+ during 0-6 h in urine of normotensive saline loaded dogs at 0.3 mg/kg, po; assay type: ADME, organism-based, Canis lupus familiaris; design: dose 0.3 mg/kg, route oral; settings: dog, in vivo; how it was run: as §3
Rattus norvegicus [13] = test: Diuretic activity was evaluated by measuring amount of Na+ during 0-6 hr in urine of normotensive saline loaded rats at 1.0mg/kg, po; assay type: ADME, organism-based; settings: in vivo, 1 mg/kg; how it was run: as §4
Canis familiaris [14] = test: Diuretic activity was evaluated by measuring amount of Cl- during 0-6 h in urine of normotensive saline loaded dogs at 0.3mg/kg, po; assay type: ADME, organism-based, Canis lupus familiaris; settings: dog, in vivo; how it was run: as §1
Canis familiaris [15] = test: Diuretic activity was evaluated by measuring amount of Cl- during 0-6 h in urine of normotensive saline loaded dogs at 3.0 mg/kg, po; assay type: ADME, organism-based, Canis lupus familiaris; design: dose 3 mg/kg, route oral; settings: dog, in vivo; how it was run: as §1
[16] = Diuretic activity was evaluated by measuring amount of Na+ during 0-6 hr in urine of […] monkey at 3mg/kg, po; assay type: ADME, organism-based; settings: simiiformes, in vivo
How it was run: (§6)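 Male and female cynomolgus monkeys, fasted 16–18 h with water until dosing, six per dose. Compound or vehicle is given through a nasogastric tube, then a 50 mL/kg water load. No food or water for 6 h in metabolism cages. Urine is collected at 0–1, 1–2, 2–4 and 4–6 h and analyzed for electrolytes, uric acid and glucose.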

[17] = Diuretic activity was evaluated by measuring amount of Na+ during 0-6 hr in urine of normotensive […] monkey at 1 mg/kg, po; assay type: ADME, organism-based; design: dose 1 mg/kg, route oral; settings: simiiformes, in vivo; how it was run: as §6
Rattus norvegicus [18] = test: Diuretic activity was evaluated by measuring amount of Na+ during 0-6 hr in urine of normotensive saline loaded rats at 30.0mg/kg, po; assay type: ADME, organism-based; settings: in vivo, 30 mg/kg; how it was run: as §4
Rattus norvegicus [19] = test: Oral dose necessary to produce an excretion of 2 mequiv of Na+/kg in the rat urine in the 4-h period after peroral administration; assay type: ADME, organism-based; settings: in vivo
Rattus norvegicus [20] = test: Diuretic activity was evaluated by measuring amount of Na+ during 0-6 h in urine of normotensive saline loaded rats at 0.3 mg/kg, po; assay type: ADME, organism-based; design: dose 0.3 mg/kg, route oral; settings: in vivo; how it was run: as §4
Rattus norvegicus [21] = test: Diuretic activity was evaluated by measuring amount of K+ during 0-6 hr in urine of normotensive saline loaded rats at 10.0mg/kg, po; assay type: ADME, organism-based; settings: in vivo, 10 mg/kg; how it was run: as §2
Rattus norvegicus [22] = test: Diuretic activity was evaluated by measuring amount of K+ during 0-6 hr in urine of normotensive saline loaded rats at 0.3mg/kg, po; assay type: ADME, organism-based; settings: in vivo; how it was run: as §2
[23] = Diuretic activity was evaluated by measuring amount of Cl- during 0-6 hr in urine of normotensive […] monkey at 1 mg/kg, po; assay type: ADME, organism-based; design: dose 1 mg/kg, route oral; settings: simiiformes, in vivo; how it was run: as §5
[24] = Diuretic activity was evaluated by measuring amount of Cl- during 0-6 h in urine of […] monkey at 30 mg/kg, po; assay type: ADME, organism-based; design: dose 30 mg/kg, route oral; settings: simiiformes, in vivo; how it was run: as §5
Rattus norvegicus [25] = test: Percent change of arterial blood pressure in spontaneously hypertensive rats at the dose of 10 mg/kg (p.o.) after 24 hr (control BP(mm Hg)=219); assay type: functional; settings: route oral
Rattus norvegicus [26] = test: Diuretic activity was evaluated by measuring amount of Na+ during 0-6 h in urine of normotensive saline loaded rats at 100.0 mg/kg, po; assay type: ADME, organism-based; design: dose 100 mg/kg, route oral; settings: in vivo; how it was run: as §4
Rattus norvegicus [27] = test: Diuretic activity was evaluated by measuring amount of Cl- during 0-6 hr in urine of normotensive saline loaded rats at 100.0mg/kg, po; assay type: ADME, organism-based; settings: in vivo, 100 mg/kg; how it was run: as §2
[28] = Diuretic activity was evaluated by measuring amount of K+ during 0-6 hr in urine of normotensive water loaded monkey at 3mg/kg, po; settings: simiiformes, in vivo
Rattus norvegicus [29] = test: Percent change of arterial blood pressure in spontaneously hypertensive rats at the dose of 1 mg/kg (p.o.) after 24 hr (control BP(mm Hg)=215); assay type: functional; settings: route oral

Compound `CCOC(=O)COc1ccc(C(=O)c2ccc(O)c(CN)c2)c(Cl)c1Cl.Cl` has a Change (Rattus norvegicus [1]) of -22%, a Diuretic activity (Canis familiaris [2]) of 0.3 m equiv kg-1 and a Diuretic activity (Rattus norvegicus [3]) of 2.6 m equiv kg-1. The Diuretic activity (Rattus norvegicus [4]) was 11.3 m equiv kg-1, the Diuretic activity (Canis familiaris [5]) was 5 m equiv kg-1 and the Diuretic activity (Canis familiaris [6]) was 1 m equiv kg-1. The Diuretic activity (Canis familiaris [7]) was 1.8 m equiv kg-1, the Diuretic activity (Rattus norvegicus [8]) was 13.9 m equiv kg-1 and the Diuretic activity [9] was 0.7 m equiv kg-1. It also gave a Diuretic activity (Rattus norvegicus [10]) of 14.8 m equiv kg-1, a Diuretic activity [11] of 1.3 m equiv kg-1 and a Diuretic activity (Canis familiaris [12]) of 2.7 m equiv kg-1. For the same compound, the Diuretic activity (Rattus norvegicus [13]) was 12.8 m equiv kg-1, the Diuretic activity (Canis familiaris [14]) was 3 m equiv kg-1 and the Diuretic activity (Canis familiaris [15]) was 7.9 m equiv kg-1. It also gave a Diuretic activity [16] of 5.3 m equiv kg-1, a Diuretic activity [17] of 2.7 m equiv kg-1 and a Diuretic activity (Rattus norvegicus [18]) of 14.8 m equiv kg-1. It also gave an ED2 (Rattus norvegicus [19]) of 3 mg/kg, a Diuretic activity (Rattus norvegicus [20]) of 9.6 m equiv kg-1 and a Diuretic activity (Rattus norvegicus [21]) of 3.3 m equiv kg-1. For the same compound, the Diuretic activity (Rattus norvegicus [22]) was 2.7 m equiv kg-1, the Diuretic activity [23] was 2.7 m equiv kg-1 and the Diuretic activity [24] was 6.9 m equiv kg-1. It also gave a Change (Rattus norvegicus [25]) of -19%, a Diuretic activity (Rattus norvegicus [26]) of 13.8 m equiv kg-1 and a Diuretic activity (Rattus norvegicus [27]) of 16.6 m equiv kg-1. For the same compound, the Diuretic activity [28] was 1.1 m equiv kg-1 and the Change (Rattus norvegicus [29]) was -6%.
